High-throughput results: PubChem BioAssay, several laboratories
ANO1 block: blocks the mouse calcium-activated chloride channel TMEM16A | Q8BHY3 | HEK293 TMEM16A/YFP iodide influx fluorescence, ionomycin | normalized B-score (activity score, 25-100; higher = stronger inhibition) at 10 µM | hit rate 1.2% among 310,000;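 active = ratio plate-corrected score three or more library SD toward inhibition, starting fluorescence score within five deviations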;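 also: score derived from kinetic fluorescence span divided by baseline fluorescence per well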
Target sequence (Q8BHY3 whole entry, looked up): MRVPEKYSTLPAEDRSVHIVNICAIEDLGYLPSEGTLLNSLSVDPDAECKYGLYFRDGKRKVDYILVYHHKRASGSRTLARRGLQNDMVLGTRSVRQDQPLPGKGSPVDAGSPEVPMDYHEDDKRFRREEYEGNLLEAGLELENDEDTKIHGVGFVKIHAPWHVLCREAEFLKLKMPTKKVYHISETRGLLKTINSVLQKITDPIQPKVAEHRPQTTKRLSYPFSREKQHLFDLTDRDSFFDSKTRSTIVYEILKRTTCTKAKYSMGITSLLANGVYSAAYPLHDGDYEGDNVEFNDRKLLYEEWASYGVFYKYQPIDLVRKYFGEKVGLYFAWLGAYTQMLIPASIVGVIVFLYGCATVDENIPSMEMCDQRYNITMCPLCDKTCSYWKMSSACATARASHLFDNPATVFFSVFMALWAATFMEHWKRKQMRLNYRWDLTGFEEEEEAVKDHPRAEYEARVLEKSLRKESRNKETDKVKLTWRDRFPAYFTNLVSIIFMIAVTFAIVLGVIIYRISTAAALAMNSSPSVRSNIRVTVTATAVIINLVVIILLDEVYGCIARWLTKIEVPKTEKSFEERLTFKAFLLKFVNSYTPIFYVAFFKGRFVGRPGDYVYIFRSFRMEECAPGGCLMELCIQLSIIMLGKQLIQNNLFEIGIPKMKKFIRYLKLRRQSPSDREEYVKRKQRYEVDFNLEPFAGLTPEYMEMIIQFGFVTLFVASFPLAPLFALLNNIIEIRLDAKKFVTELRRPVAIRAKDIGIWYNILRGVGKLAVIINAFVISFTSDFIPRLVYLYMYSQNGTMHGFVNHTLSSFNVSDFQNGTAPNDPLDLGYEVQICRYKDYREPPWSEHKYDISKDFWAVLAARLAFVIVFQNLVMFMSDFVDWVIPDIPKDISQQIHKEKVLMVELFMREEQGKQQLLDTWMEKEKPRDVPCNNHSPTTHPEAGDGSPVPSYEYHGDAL
Beta apoptosis: blocks beta cell apoptosis | INS-1E cytokine-induced death, ATP luminescence, 48 h; percent of positive-control rescue, neutral wells zero | protection from apoptosis, % (no concentration beside the values) | hit rate 0.8% among 300,000;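 active = Every replicate reaches about 75%, or at least half do and their mean reaches it too, limit read from the data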;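 also: higher means more ATP so stronger rescue from cytokine killing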
MC4R antag cAMP: antagonists of human melanocortin 4 receptor (MC4R). inhibition, % at 6.5 µM. hit rate 0.48% among 360,000. AID 540295. MC4R-expressing cells, MTII-stimulated cAMP, LANCE TR-FRET;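 active = inhibition above its plate's cutoff, the mean of tested wells on that plate plus 3 SD, cut at about 29% in these data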
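Material: human MC4R-expressing U2OS cells. Probe or stimulus: Melanotan II challenge. Dosing: 6.5 µM single dose. Times: 30-min compound, 1-h challenge, 1-h detection, room temperature. Technique: TR-FRET with Eu-cAMP and labeled anti-cAMP, 671 nm. Replication: singlicate.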
MC4R barr agon: human MC4R agonism via beta-arrestin; P32245; U2OS MC4R beta-arrestin complementation, luminescence; percent of melanotan II response, DMSO zero; activation, % at 8.9 µM; hit rate 0.98% among 360,000; AID 540308;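 active = activation above a per-plate cutoff, the mean activation of sample wells on that plate plus 3 SD, cut at about 8% in these data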
CSC inhib: blocks cancer stem cells. hit rate 1.1% among 300,000. cancer stem cell-like cells viability, luminescence. inhibition, % at 7.5 µM; in the data active = inhibition above about 75%; tested in HMLE shEcad cells
ANO1 activ: activators or potentiators of mouse TMEM16A chloride channel | Q8BHY3 | HEK293 TMEM16A/YFP-H148Q/I152L, iodide quench fluorescence; stronger effect = lower value | B-score at 10 µM | hit rate 0.3% among 340,000 | AID 623877;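 active = fluorescence-ratio B-score plate-corrected deviation score at least 3 library SD below zero, with starting fluorescence score within 5 deviations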;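 also: channel opened by trigger with iodide after compound preincubation; score built on the fluorescence ratio of max minus min over baseline; more negative score means more quench and so TMEM16A activation or potentiation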
Of the large screens only hits and unclear results are named; the others gave an inactive call. Hits are enriched below; roughly 3.8% of the tested compounds scored in any of these assays.

CC(C)OCCCNC(=O)c1c(N)n(Cc2cccs2)c2nc3ccccc3nc12	CSC inhib 118
C/C(=N\Nc1ccccc1)c1c(O)n(-c2ccccc2)c(=O)[nH]c1=O	CSC inhib 75
Cc1ncc(CN2CCCC(C(=O)c3sccc3C)C2)s1 (centres undefined)	none
C=CCN(CC=C)Cc1c[nH]c2ccccc12	Beta apoptosis 107 (no result: MC4R antag cAMP, MC4R barr agon, ANO1 activ)
COc1ccccc1Cn1c(SCC#N)nc2cc(C(=O)N3CCC4(CC3)OCCO4)ccc2c1=O	none
N#CC(C#N)=NNc1ccc(S(N)(=O)=O)cc1	none
C/C(=N\NC(=O)c1ccccc1O)c1c(O)n(Cc2ccccc2)c(=O)[nH]c1=O	none
COC(=O)C1=C(c2ccc(F)cc2F)C[C@@H]2CC[C@H]1N2C(=O)NCCOc1ccccc1Cl	none (no result: ANO1 block)
O=C(O)c1ccc(-[n+]2c(-c3ccccc3)cc(-c3ccccc3)cc2-c2ccccc2)cc1	none
CC(=O)OC1CC(OC2C(O)CC(OC3C(O)CC(OC4CCC5(C)C(CCC6C5CC(O)C5(C)C(C7=CC(=O)OC7)CCC65O)C4)OC3C)OC2C)OC(C)C1OC1OC(CO)C(O)C(O)C1O (centres undefined)	MC4R barr agon 24 (no result: ANO1 block, Beta apoptosis, CSC inhib)
O=C(CN1CCCC1)Nc1ccc(Cl)cc1C(=O)c1ccccc1	CSC inhib 85
C=C1C(=O)O[C@H]2C[C@@H](C)[C@@H]3C=CC(=O)[C@@]3(C)C[C@H]12	Beta apoptosis 104, CSC inhib 89 (no result: MC4R antag cAMP, MC4R barr agon, ANO1 activ)
CC12CCC(O)CC1CCC1C2CCC2(C)C(C3=CC(=O)OC3)C(O)CC12O (centres undefined)	MC4R barr agon 13 (no result: ANO1 block, Beta apoptosis, CSC inhib)
CNc1ccc2oc(C[C@H]3O[C@@]4(CC[C@H]3C)O[C@H]([C@H](C)C(=O)c3ccc[nH]3)[C@H](C)C[C@H]4C)nc2c1C(=O)O	ANO1 block 100, Beta apoptosis 109, CSC inhib 106, ANO1 activ -37
COC(=O)C1=C(c2ccc(OCc3ccccc3)cc2)C[C@@H]2CC[C@H]1N2C(=O)NCc1ccc2c(c1)OCO2	none (no result: ANO1 block, Beta apoptosis, CSC inhib, ANO1 activ)
COC1/C=C/C=C(\C)Cc2cc(O)c(Cl)c(c2)N(C)C(=O)CC(OC(=O)C(C)C)C2(C)OC2C(C)C2CC1(O)NC(=O)O2 (centres undefined)	ANO1 activ -5 (no result: ANO1 block, Beta apoptosis, CSC inhib)
CNC(=O)Nc1ccc(C(=O)N/N=C\C23CC[C@@H](O)CC2(O)CC[C@@H]2[C@@H]3CCC3(C)C(C4=CC(=O)OC4)CCC23O)cc1 (some centres undefined)	none
CCCOC(=O)c1ccc(-[n+]2c(-c3ccccc3)cc(-c3ccccc3)cc2-c2ccccc2)cc1	ANO1 block 100, Beta apoptosis 123, ANO1 activ -5.7
O=S1(=O)N(Cc2ccc(F)cc2)CCCN1Cc1ccccc1Cl	none
O=C(COc1ccc(Br)cc1)N1CCN(Cc2c[nH]c3ccccc23)CC1	Beta apoptosis 106
CC1(C)C(C(=O)N2CCN(c3ccc(Cl)cc3)CC2)C1(C)C	none
O=P(Nc1ccccc1)(Oc1ccccc1)Oc1ccccc1	none
C/C(=N\Nc1ccccc1)c1c(O)n(Cc2ccccc2)c(=O)[nH]c1=O	CSC inhib 110
Cc1cc(OC(=O)c2cccs2)c2c3c(c(=O)oc2c1)CCCC3	none
CC1CCOC(=O)C=CC=CC(=O)OC2CC3OC4C5OC5(C)C(O)CC4(COC(=O)C1O)C2(C)C31CO1 (centres undefined)	none (no result: ANO1 block, Beta apoptosis, CSC inhib)
COc1ccc(-c2cc(-c3ccccc3)[n+](C)c(-c3ccccc3)c2)cc1	Beta apoptosis 109
C/C(=N\Nc1ccccc1)c1c(O)[nH]c(=O)[nH]c1=O	CSC inhib 82 (no result: Beta apoptosis)
CC(C)OP(=O)(OC(C)C)C(NCc1ccccc1)c1ccccc1 (centres undefined)	none
CCC(=O)OC1CCC2C3CCC4CC(=O)C=CC4(C)C3CCC12C (centres undefined)	none (no result: ANO1 block, Beta apoptosis, CSC inhib)
CC(C)OP(=O)(Oc1ccc(C(O)C(Cl)(Cl)Cl)cc1)OC(C)C (centres undefined)	none
CC1CCN(S(=O)(=O)c2ccc(NN=C(C#N)C#N)cc2)CC1	ANO1 block 100 (no result: MC4R antag cAMP, MC4R barr agon, ANO1 activ)
CN1CCN(c2ccc([N+](=O)[O-])c3no[n+]([O-])c23)CC1	Beta apoptosis 107, CSC inhib 104
Cc1nn(Cc2ccccc2)c(C)c1C=C1C(=O)NC(=S)NC1=O	none
CC(C)OC(=O)Cc1ccccc1	none (no result: ANO1 block)
CC1=CC2OC3CC4OC(=O)C=CC=CC(=O)OCCC(C)C(O)C(=O)OCC2(CC1)C4(C)C31CO1 (centres undefined)	MC4R antag cAMP 37, MC4R barr agon 8.9 (no result: ANO1 block, Beta apoptosis, CSC inhib)
Cc1ccc(/C=C2\C(=O)NC(=O)N(Cc3ccccc3Cl)C2=O)o1	none
OC[C@@H](O)CCl	none (no result: MC4R antag cAMP, MC4R barr agon, ANO1 activ)
CC1(C)C[C@H]2C=C(C=O)[C@]3(C=O)C[C@]3(C)[C@H]2C1	ANO1 block 100, Beta apoptosis 105
O=C(COc1ccc2ccccc2c1)N1CCN(Cc2c[nH]c3ccccc23)CC1	Beta apoptosis 102
CC12CCC(O)CC1CCC1C2CCC2(C)C(C3=CC(=O)OC3)CCC12O (centres undefined)	MC4R barr agon 28 (no result: ANO1 block, Beta apoptosis, CSC inhib)
COc1ccccc1N1CCN(Cc2cccc(Br)c2)CC1	none
CC(C)CCn1c(N)c(C(=O)NCc2cccs2)c2nc3ccccc3nc21	CSC inhib 77
NC(N)=N/N=C/c1ccc(N(c2ccccc2)c2ccccc2)cc1	Beta apoptosis 110, CSC inhib 110
COc1ccc(-n2c(Cc3cccc([N+](=O)[O-])c3)nc3ccccc3c2=O)cc1	none
CNc1ccc2nc3ccccc3[n+](C)c2c1	Beta apoptosis 93, ANO1 activ -5
O=C(C[N+]12CCC(CC1)C(CO)C2)c1ccc(Br)cc1 (centres undefined)	none
